SR-BI DiI-HDL act: activators of SR-BI mediated DiI-HDL uptake, primary screen, ldlA[mSR-BI] CHO cells, DiI fluorescence. 0.096% of 320,000 active. activation, % at 12.5 µM. 3 h; 100 = double the neutral-control signal;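 active = mean replicate activation of at least 60% and every replicate at or above 60%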
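Material – SR-BI-overexpressing, LDLR-lacking CHO cells · Medium – BSA-supplemented, HEPES-buffered Ham's F12, pH 7.4 · Doses – single concentration · Times – compound with DiI-HDL co-incubation, 3 h at 37 °C · Measured by – bottom-read fluorescence, 550/595 nm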
TLR4 MyD88 comp: inhibitors of TLR4-MyD88 association in cells, primary screen, cell-based, HeLa CL3-4, BLA complementation, FRET ratio. HeLa CL3-4 TLR4/MyD88 BLA complementation. inhibition, % at 8.4 µM. 0.18% of 200,000 active. AID 861, 2007; in the data active = inhibition above about 25%
TLR9-MyD88 block: inhibitors of TLR9-MyD88 association in cells, primary screen, cell-based, CHO, BLA complementation, fluorescence | Toll-like receptor 9 (Homo sapiens) + Myeloid differentiation primary response protein … | CCF4 FRET ratio | inhibition, % at 4.98 µM | 0.21% of 340,000 active;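 active = inhibition above the mean over all tested compounds plus 3 SD, cut at about 21% in these data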
Target sequence (Q99836 whole entry, looked up): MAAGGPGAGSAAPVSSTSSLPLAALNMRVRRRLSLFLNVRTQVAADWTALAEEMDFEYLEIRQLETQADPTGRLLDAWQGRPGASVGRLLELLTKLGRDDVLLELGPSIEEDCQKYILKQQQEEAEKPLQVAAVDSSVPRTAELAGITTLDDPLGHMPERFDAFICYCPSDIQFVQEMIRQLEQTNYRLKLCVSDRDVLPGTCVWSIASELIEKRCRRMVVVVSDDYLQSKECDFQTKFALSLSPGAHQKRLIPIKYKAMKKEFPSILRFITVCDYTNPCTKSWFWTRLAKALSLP
Target sequence (Q9NR96 whole entry, looked up): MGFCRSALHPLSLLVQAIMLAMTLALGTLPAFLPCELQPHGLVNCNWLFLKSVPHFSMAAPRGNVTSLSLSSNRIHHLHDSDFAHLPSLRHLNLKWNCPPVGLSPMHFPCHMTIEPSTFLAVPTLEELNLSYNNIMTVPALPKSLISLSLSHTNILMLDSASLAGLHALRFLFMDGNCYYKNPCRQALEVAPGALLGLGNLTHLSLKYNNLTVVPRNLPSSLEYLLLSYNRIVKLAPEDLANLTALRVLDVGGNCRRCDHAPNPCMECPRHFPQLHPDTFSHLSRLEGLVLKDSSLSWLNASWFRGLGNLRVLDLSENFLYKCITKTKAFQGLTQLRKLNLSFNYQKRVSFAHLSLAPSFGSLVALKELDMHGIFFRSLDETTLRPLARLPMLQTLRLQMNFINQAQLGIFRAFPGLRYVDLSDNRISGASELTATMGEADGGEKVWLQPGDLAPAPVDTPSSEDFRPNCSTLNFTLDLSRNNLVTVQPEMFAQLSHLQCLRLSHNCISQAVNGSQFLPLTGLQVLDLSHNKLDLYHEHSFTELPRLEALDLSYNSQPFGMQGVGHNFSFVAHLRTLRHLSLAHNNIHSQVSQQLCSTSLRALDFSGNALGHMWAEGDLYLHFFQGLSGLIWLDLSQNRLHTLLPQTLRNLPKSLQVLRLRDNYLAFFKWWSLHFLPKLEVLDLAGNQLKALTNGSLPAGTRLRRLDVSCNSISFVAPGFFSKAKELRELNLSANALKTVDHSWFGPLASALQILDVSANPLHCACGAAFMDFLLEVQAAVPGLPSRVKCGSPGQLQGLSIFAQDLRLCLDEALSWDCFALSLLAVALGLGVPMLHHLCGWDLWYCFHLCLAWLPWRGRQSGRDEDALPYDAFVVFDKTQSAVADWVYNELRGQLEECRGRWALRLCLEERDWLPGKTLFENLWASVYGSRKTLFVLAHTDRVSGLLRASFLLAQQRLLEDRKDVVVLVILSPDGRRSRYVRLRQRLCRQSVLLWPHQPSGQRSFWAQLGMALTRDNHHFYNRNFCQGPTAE
SR-BI DiI inh: inhibitors of SR-BI mediated HDL lipid uptake, primary screen, ldlA[mSR-BI] cells, fluorescence, single point; Scavenger receptor class B member 1 (Mus musculus), Q61009; ldlA[mSR-BI] CHO cells, DiI-HDL uptake fluorescence, 3 h; inhibition, % at 12.5 µM; 0.96% of 320,000 active; AID 488896, 2010;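 active = mean replicate inhibition of at least 70% and a set share of replicates each scoring 70 or more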
Hep lipid drop: inhibitors of hepatocyte lipid droplet formation, primary screen, imaging, high-throughput imaging, BODIPY stain | AML12 mouse hepatocytes, oleate lipid droplets | 0.4% of 240,000 active | inhibition, % at 6.5 µM;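 active = lipid droplet intensity inhibited by at least 50%, with more than 500 cells counted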
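Technique: fluorescence imaging, 20x objective, two fields per well / Assay system: AML12 hepatocytes (mouse) / Measure: % inhibition of lipid droplet signal / Doses: 6.5 µM single-point dosing / Incubation: overnight exposure / Reagent: 100 µM oleic acid challenge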
NOD2 RIPK2 PPI: NOD2-RIPK2 binding disruptors in cells, primary screen, fluorescence, CHO cells, BLA complementation; Receptor-interacting serine/threonine-protein kinase 2 (Homo sapiens), O43353; CCF4 ratio; inhibition, % at 4.98 µM; 0.38% of 360,000 active; AID 624267, 2012; in the data active = inhibition above about 21%
Hep lipid conf: hepatocyte lipid droplet accumulation inhibitors, confirmation, imaging, AML12 mouse hepatocytes, single concentration, high-content; shares compounds with Hep lipid drop; BODIPY lipid droplet imaging; droplets induced with 100 µM oleic acid; inhibition, % at 5.2 µM; 65% of 870 active;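 active = inhibition of lipid droplet metric at least 50%, with more than 300 cells in each of four replicates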
AML12 cytotox: AML12 hepatocyte cytotoxicity, counter-screen for hepatic lipid droplet formation project, imaging, DAPI nuclear morphology imaging. z-score at 5 µM. shares compounds with Hep lipid drop. 3% of 870 active. AML12 mouse hepatocytes; hits give high values; cells fed 100 µM oleate overnight; in the data active = z-score above about 6.3;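 also: compound exposure lasted overnight at 37 °C before fixation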
AML12 tox conf: AML12 hepatocyte cytotoxicity, confirmation, cytotoxicity control for hepatic lipid droplet formation project, cell-based, single concentration | shares compounds with Hep lipid drop | AML12 mouse hepatocyte viability, ATP luminescence; cells loaded with 100 µM oleic acid | cytotoxicity, % at 50 µM | 530 tested, under 10 active | AID 463219, 2010;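 active = cytotoxicity above 50% in each of four replicates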;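 also: compound exposure lasted overnight at 37 °C before the ATP read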
Of the large screens only hits and unclear results are named; the others gave an inactive call (follow-up assays come after a bar, where shown). The list is not random: actives were taken first. Their share in the collection is about 1.6%.

CCOc1ccc(-c2csc(NNC3=NCCCCC3)n2)cc1	Hep lipid drop 84 | Hep lipid conf 111 | AML12 cytotox inactive | AML12 tox conf inactive
COC(=O)[C@H]1C[C@@]2(O)CN(S(=O)(=O)c3ccc(C)cc3)C[C@@]2(OC(=O)NC2CC2)C[C@H]1C(=O)OC	none (no result: SR-BI DiI-HDL act, TLR4 MyD88 comp, SR-BI DiI inh, Hep lipid drop)
COc1ccc(C)cc1S(=O)(=O)N(CC(=O)Nc1cc([N+](=O)[O-])ccc1C)c1ccc(C)c(C)c1	Hep lipid drop 51 | Hep lipid conf inactive | AML12 cytotox inactive | AML12 tox conf inactive
CS(=O)(=O)N(CC(=O)Nc1cccc(Br)c1)Cc1ccccc1	Hep lipid drop 52 (no result: TLR4 MyD88 comp) | Hep lipid conf 84 | AML12 cytotox inactive | AML12 tox conf inactive
Cn1c(=O)c(-c2cc(=O)[nH][nH]2)c(O)c2ccccc21	none (no result: TLR9-MyD88 block)
CCN(CC)CCCNC(=O)c1nn2c(C(F)(F)F)cc(-c3ccccc3)nc2c1Cl	none (no result: TLR4 MyD88 comp)
Brc1ccc(-c2csc(NC3=NCCCCC3)n2)cc1	none
COc1ccc(C(=O)O/N=C(\N)c2ccccn2)cc1	Hep lipid drop 66 (no result: TLR4 MyD88 comp) | Hep lipid conf inactive | AML12 cytotox inactive
Cc1ccc(Oc2nnc(-c3ccccc3)c3ccccc23)cc1	none (no result: Hep lipid drop)
Cc1ccc2nc(Nc3ccc(F)cc3)c3nncn3c2c1	Hep lipid drop 59 (no result: TLR4 MyD88 comp) | Hep lipid conf inactive | AML12 cytotox inactive | AML12 tox conf inactive
COc1ccc(C(=O)OCC(=O)NC(C)CCc2ccccc2)cc1OC (stereo unspecified)	Hep lipid drop 62 (no result: TLR4 MyD88 comp) | Hep lipid conf 72 | AML12 cytotox inactive | AML12 tox conf inactive
Cc1cnc(C(=O)OCC(=O)NCc2ccc3c(c2)OCO3)cn1	none
Cc1ccc(S(=O)(=O)N(CCC(=O)NCC(c2ccccc2)N(C)C)c2ccccc2)cc1 (stereo unspecified)	none (no result: TLR4 MyD88 comp, Hep lipid drop)
CCCOc1ccc(C2=NNC(c3cccs3)=Nc3ccc(OC)cc32)cc1	Hep lipid drop 52 | Hep lipid conf inactive | AML12 cytotox inactive
O=[N+]([O-])c1ccccc1N/N=C\c1ccccc1Cl	Hep lipid drop 59 | Hep lipid conf inactive | AML12 cytotox inactive
CCCc1cc(N2CCCC2)n2nc(C)c(-c3ccccc3)c2n1	SR-BI DiI inh 78, Hep lipid drop 60 | Hep lipid conf 99 | AML12 cytotox inactive | AML12 tox conf inactive
CCC1=NN=C(c2ccc(F)cc2)C(c2c[nH]c3ccccc23)N1O (stereo unspecified)	Hep lipid drop 65 | Hep lipid conf inactive | AML12 cytotox inactive
CCn1cc(/C=C(\NC(=O)c2ccc(OC)cc2)C(=O)N2CCN(C)CC2)c2ccccc21	none (no result: TLR4 MyD88 comp)
CCN1CCN(c2cc(C(C)C)nc3c(-c4ccccc4)c(C)nn23)CC1	Hep lipid drop 55 (no result: SR-BI DiI-HDL act, TLR4 MyD88 comp, TLR9-MyD88 block, SR-BI DiI inh) | Hep lipid conf inactive | AML12 cytotox inactive
CCN1C(=O)N2C[C@H]3CON(C)[C@H]3C[C@H]2c2ccccc21	none (no result: SR-BI DiI-HDL act, TLR4 MyD88 comp, TLR9-MyD88 block, SR-BI DiI inh, Hep lipid drop)
Cc1ccc(NC(=O)CCCc2c[nH]c3ccccc23)nc1	Hep lipid drop 83 (no result: TLR4 MyD88 comp) | Hep lipid conf inactive | AML12 cytotox inactive
CCOc1ccc(S(=O)(=O)N2CCN=C2c2ccccc2)cc1	none (no result: TLR4 MyD88 comp)
Cc1cc(C)cc(N(CC(=O)O)S(=O)(=O)c2c(C)noc2C)c1	Hep lipid drop 58 | Hep lipid conf inactive | AML12 cytotox inactive
O=S(=O)(Nc1cccnc1)c1cccc(C(F)(F)F)c1	none
CC(C)(C)c1cc(Br)c(O)c(N=Nc2ccc(S(=O)(=O)N3CCOCC3)cc2)c1	Hep lipid drop 56 | Hep lipid conf 102 | AML12 cytotox inactive | AML12 tox conf inactive
c1ccc(-c2csc(NNC3=NCCCCC3)n2)cc1	Hep lipid drop 63 | Hep lipid conf 115 | AML12 cytotox inactive | AML12 tox conf inactive
COc1ccc(NC(=O)C2CCN(S(=O)(=O)c3cccc4nonc34)CC2)cc1OC	none (no result: TLR4 MyD88 comp)
CCc1nc(SCc2ccccc2C#N)n[nH]1	none (no result: TLR4 MyD88 comp)
Cc1ccccc1OCc1nnc(SCC(=O)Nc2ccc3c(c2)oc2ccccc23)n1C	Hep lipid drop 93 | Hep lipid conf inactive | AML12 cytotox inactive
CCOc1nc(-c2ccncc2)nc2ccccc12	Hep lipid drop 53 | Hep lipid conf inactive | AML12 cytotox inactive
CS(=O)(=O)N(CC(=O)Nc1ccc2c(c1)OCO2)Cc1ccccc1	Hep lipid drop 54 | Hep lipid conf inactive | AML12 cytotox inactive | AML12 tox conf inactive
COc1ccc(/C=N\NC(=S)SCN2C(=O)C3CCC(C)(C2=O)C3(C)C)cc1 (stereo unspecified)	none (no result: Hep lipid drop)
O=C(Nc1cccc(-c2cn3c(n2)SCC3)c1)c1ccc2c(c1)OCO2	none
CCOc1ccc(-c2c(C(=O)N/N=C/c3ccc(C)s3)nnn2-c2nonc2N)cc1	none (no result: TLR4 MyD88 comp)
CCOC(=O)C1CCN(S(=O)(=O)c2ccc(C(C)=O)cc2)CC1	none
COc1ccc(C(C(=O)NC(C)(C)C)N(Cc2ccc(C)cc2)C(=O)CCC(=O)Nc2cc(C)on2)cc1 (stereo unspecified)	Hep lipid drop 70 | Hep lipid conf 106 | AML12 cytotox inactive | AML12 tox conf inactive
CCn1cc(CCCC(=O)NCc2ccccc2OC)c2ccccc21	Hep lipid drop 88 (no result: TLR4 MyD88 comp) | Hep lipid conf 100 | AML12 cytotox inactive | AML12 tox conf inactive
Cc1ccc(CNC(=O)CCCc2c[nH]c3ccccc23)cc1	Hep lipid drop 71 (no result: TLR4 MyD88 comp) | Hep lipid conf 74 | AML12 cytotox inactive | AML12 tox conf inactive
COc1ccc(Cl)cc1NC(=O)CCCn1c(=O)c2cccn2c2cccnc21	none (no result: SR-BI DiI-HDL act, TLR4 MyD88 comp, SR-BI DiI inh, Hep lipid drop)

Screening results deposited in PubChem BioAssay by several laboratories.
